Experimental data taken from ChEMBL document CHEMBL3868612, “Discovery of a potent and selective ROMK inhibitor with improved pharmacokinetic properties based on an octahydropyrazino[2,1-c][1,4]oxazine scaffold” (Bioorg Med Chem Lett, 2016).

What was measured:
[1] = molecular target: T1, Voltage-gated inwardly rectifying potassium channel KCNH2 (Homo sapiens, UniProt Q12809); test: Inhibition of human ERG by electrophysiology method
[2] = Oral bioavailability in Sprague-Dawley rat at 1 mg/kg; type: ADME, organism-based; settings: in vivo
[3] = Dose normalized AUC in Sprague-Dawley rat at 1 mg/kg, po; type: ADME, organism-based; settings: in vivo
[4] = molecular target: T1, Voltage-gated inwardly rectifying potassium channel KCNH2; test: Displacement of 35S-MK499 from human ERG expressed in HEK293 cell membranes
In short: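 Membranes were prepared from HEK-293 cells stably expressing hERG. Binding was measured as displacement of 35S-MK499.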

[5] = Half life in Sprague-Dawley rat at 0.5 mg/kg, iv or 1 mg/kg, po; type: ADME, organism-based; settings: in vivo
CHO = test: Selectivity ratio of IC50 for displacement of 35S-MK499 from human ERG to IC50 for human ROMK expressed in CHO cells; type: cell-based
[6] = molecular target: T2, ATP-sensitive inward rectifier potassium channel 1 (Homo sapiens, UniProt P48048); test: Inhibition of human ROMK expressed in CHO cells after 6 mins at -70 mV holding potential by electrophysiology method; type: cell-based
T2 sequence (P48048 whole entry): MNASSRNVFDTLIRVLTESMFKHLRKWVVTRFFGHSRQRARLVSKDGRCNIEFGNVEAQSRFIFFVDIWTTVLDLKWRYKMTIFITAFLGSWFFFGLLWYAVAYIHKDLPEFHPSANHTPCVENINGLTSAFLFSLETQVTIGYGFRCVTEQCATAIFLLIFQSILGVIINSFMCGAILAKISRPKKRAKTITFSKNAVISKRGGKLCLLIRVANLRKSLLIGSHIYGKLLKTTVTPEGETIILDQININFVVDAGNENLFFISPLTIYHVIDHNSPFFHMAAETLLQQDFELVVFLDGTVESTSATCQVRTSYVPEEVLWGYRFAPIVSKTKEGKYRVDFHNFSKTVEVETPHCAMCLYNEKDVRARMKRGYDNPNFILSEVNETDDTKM

[7] = Half life in Sprague-Dawley rat at 1 mg/kg, iv or 2 mg/kg, po; type: ADME, organism-based; settings: in vivo
[8] = Dose normalized AUC in Sprague-Dawley rat at 2 mg/kg, po; type: ADME, organism-based; settings: in vivo
[9] = Oral bioavailability in Sprague-Dawley rat at 2 mg/kg; type: ADME, organism-based; settings: in vivo
[10] = Half life in po dosed human; type: ADME, organism-based; settings: in vivo

T1 sequence (Q12809 whole entry): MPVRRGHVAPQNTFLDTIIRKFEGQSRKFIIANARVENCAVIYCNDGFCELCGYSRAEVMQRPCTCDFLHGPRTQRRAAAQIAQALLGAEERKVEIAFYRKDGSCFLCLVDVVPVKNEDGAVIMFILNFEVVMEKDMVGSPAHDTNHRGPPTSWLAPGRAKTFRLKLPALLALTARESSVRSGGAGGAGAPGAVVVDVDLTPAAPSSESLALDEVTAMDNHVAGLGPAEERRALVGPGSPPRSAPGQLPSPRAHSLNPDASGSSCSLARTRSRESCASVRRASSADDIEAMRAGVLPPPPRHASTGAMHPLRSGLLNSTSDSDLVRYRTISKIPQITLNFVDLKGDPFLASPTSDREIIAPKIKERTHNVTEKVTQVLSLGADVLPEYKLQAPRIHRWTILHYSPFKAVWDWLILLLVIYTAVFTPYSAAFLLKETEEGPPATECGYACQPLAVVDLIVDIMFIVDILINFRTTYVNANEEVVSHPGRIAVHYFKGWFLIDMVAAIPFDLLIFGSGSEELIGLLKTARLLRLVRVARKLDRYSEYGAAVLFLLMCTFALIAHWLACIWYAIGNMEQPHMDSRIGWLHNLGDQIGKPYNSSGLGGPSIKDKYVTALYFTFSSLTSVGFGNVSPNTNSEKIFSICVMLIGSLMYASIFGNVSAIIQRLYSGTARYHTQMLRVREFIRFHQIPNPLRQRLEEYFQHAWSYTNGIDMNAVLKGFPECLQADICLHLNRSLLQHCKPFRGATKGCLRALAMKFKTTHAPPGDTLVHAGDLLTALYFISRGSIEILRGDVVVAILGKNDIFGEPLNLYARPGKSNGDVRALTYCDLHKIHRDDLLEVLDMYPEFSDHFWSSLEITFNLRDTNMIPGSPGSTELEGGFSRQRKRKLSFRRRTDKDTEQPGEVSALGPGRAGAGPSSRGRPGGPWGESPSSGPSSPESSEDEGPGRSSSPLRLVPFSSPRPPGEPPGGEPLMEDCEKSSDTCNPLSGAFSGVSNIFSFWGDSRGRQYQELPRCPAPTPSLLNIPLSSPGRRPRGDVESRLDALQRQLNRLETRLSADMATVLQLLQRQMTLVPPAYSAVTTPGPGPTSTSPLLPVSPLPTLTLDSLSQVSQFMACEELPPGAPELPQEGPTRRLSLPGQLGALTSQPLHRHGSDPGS

SMILES | IC50 [1] [nM] | bioavailability [2] [%] | AUC/dose [3] [µM·kg·h/mg] | half-life [5] [min] | IC50 [6] [nM] | also measured
Cc1c([C@@H]2CN3CCN(C(=O)Cc4ccc(-n5cnnn5)nc4)C[C@@H]3CO2)ccc2c1COC2=O | 74900 | 100 | 2.02 | 48 | 86 | IC50 [4]: 59400 nM; Ratio IC50 (CHO): 690
Cc1c([C@H]2CN3CCN(C(=O)Cc4ccc(-n5cnnn5)nc4)C[C@H]3CO2)ccc(F)c1C#N | 12500 | 69 | 1.8 | 87.6 | 41 | 
Cc1c([C@H]2CN3CCN(C(=O)Cc4cnc(-n5cnnn5)nc4)C[C@H]3CO2)ccc(F)c1C#N |  |  |  |  | 39 | half-life [7]: 81.6 min; AUC/dose [8]: 1.01 µM·kg·h/mg; bioavailability [9]: 54%
Cc1c([C@H]2CN3CCN(C(=O)Cc4cnc(-n5cnnn5)cn4)C[C@H]3CO2)ccc(F)c1C#N | 12300 |  |  |  | 107 | 
Cc1c([C@H]2CN3CCN(C(=O)Cc4ccc(-n5cnnn5)nc4)C[C@@H]3CN2)ccc2c1COC2=O |  |  |  |  | 140 | IC50 [4]: 22000 nM; Ratio IC50 (CHO): 157
Cc1c([C@H]2CN3CCN(C(=O)Cc4ccc(-n5cnnn5)nc4)C[C@H]3CO2)ccc2c1COC2=O | 56500 | 46 | 0.32 | 40.2 | 88 | IC50 [4]: 26800 nM; Ratio IC50 (CHO): 305
Cc1c([C@@H]2CN3CCN(C(=O)Cc4cnc(-n5cnnn5)nc4)C[C@H]3CO2)ccc(F)c1C#N |  |  |  |  | 18 | 
O=C1OCCc2cc([C@@H]3CN4CCN(C(=O)Cc5ccc(-n6cnnn6)nc5)C[C@H]4CO3)ccc21 |  | 65 | 1.4 | 51 | 57 | 
Cc1c([C@H]2CN3CCN(C(=O)Cc4ccc(-n5cnnn5)nc4)C[C@H]3CO2)ccc2nonc12 | 10000 | 100 | 1.8 | 58.2 | 83 | 
O=C1OCCc2cc([C@H]3CN4CCN(C(=O)Cc5ccc(-n6cnnn6)nc5)C[C@H]4CO3)ccc21 |  |  |  |  | 205 | 
Cc1cccc(Nc2ccncc2S(=O)(=O)NC(=O)NC(C)C)c1 [TORSEMIDE] |  |  |  |  |  | half-life [10]: 180 min
O=C1OCCc2cc([C@H]3CN4CCN(C(=O)Cc5ccc(-n6cnnn6)nc5)C[C@@H]4CO3)ccc21 |  | 98 | 2.25 | 45 | 165 | 
Cc1c(C#N)cccc1[C@@H]1CN2CCN(C(=O)Cc3ccc(-n4cnnn4)nc3)C[C@@H]2CO1 | 14800 | 67 | 2 | 98.4 | 27 | 
Cc1c([C@H]2CN3CCN(C(=O)Cc4ccc(-n5cnnn5)cn4)C[C@H]3CO2)ccc(F)c1C#N | 19900 | 68 |  | 57.6 | 70 | 
Cc1c([C@H]2CN3CCN(C(=O)Cc4ccc(-n5cnnn5)nn4)C[C@H]3CO2)ccc(F)c1C#N |  |  |  |  | 86 | 
Cc1c([C@H]2CN3CCN(C(=O)Cc4ccc(-n5cnnn5)nc4)C[C@@H]3CO2)ccc2c1COC2=O |  |  |  |  | 105 | IC50 [4]: 53400 nM; Ratio IC50 (CHO): 508
Cc1c([C@@H]2CN3CCN(C(=O)Cc4ccc(-n5cnnn5)nc4)C[C@H]3CO2)ccc2nonc12 | > 10000 |  |  |  | 72 | 
Cc1c(C#N)cccc1[C@@H]1CN2CCN(C(=O)Cc3ccc(-n4cnnn4)nc3)C[C@H]2CO1 |  |  |  |  | 50 | 
Cc1c([C@@H]2CN3CCN(C(=O)Cc4ccc(-n5cnnn5)nc4)C[C@H]3CO2)ccc2c1COC2=O | 19700 | 82 | 2.05 | 60 | 65 | IC50 [4]: 21100 nM; Ratio IC50 (CHO): 325
O=C(Cc1ccc(-n2cnnn2)nc1)N1CCN2C[C@@H](c3ccc4nonc4c3)OC[C@@H]2C1 |  |  |  |  | 45 | 
Cc1c(C#N)cccc1[C@H]1CN2CCN(C(=O)Cc3ccc(-n4cnnn4)nc3)C[C@H]2CO1 | 17600 |  |  |  | 112 | 
Cc1c([C@@H]2CN3CCN(C(=O)Cc4ccc(-n5cnnn5)nc4)C[C@@H]3CO2)ccc(F)c1C#N | > 10000 |  |  |  | 60 | 
Cc1c([C@@H]2CN3CCN(C(=O)Cc4ccc(-n5cnnn5)nc4)C[C@H]3CO2)ccc(F)c1C#N | 10000 | 57 | 1 | 63 | 36 | 
O=C(Cc1ccc(-n2cnnn2)nc1)N1CCN2C[C@H](c3ccc4nonc4c3)OC[C@@H]2C1 |  |  |  |  | 104 | 
O=C1OCCc2cc([C@@H]3CN4CCN(C(=O)Cc5ccc(-n6cnnn6)cc5)C[C@H]4CO3)ccc21 | > 30000 |  |  |  |  | 
O=C1OCCc2cc([C@@H]3CN4CCN(C(=O)Cc5cnc(-n6cnnn6)nc5)C[C@H]4CO3)ccc21 | > 90000 | 12 | 0.18 | 29.4 | 260 | 
Cc1c([C@@H]2CN3CCN(C(=O)Cc4ccc(-n5cnnn5)nc4)C[C@H]3CS2)ccc2c1COC2=O |  |  |  |  | 100 | IC50 [4]: 8900 nM; Ratio IC50 (CHO): 89
Cc1c([C@@H]2CN3CCN(C(=O)Cc4cnc(-n5cnnn5)cn4)C[C@H]3CO2)ccc(F)c1C#N | 10000 | 100 | 4.64 | 84 | 33 | 
